Data taken from ChEMBL document CHEMBL4184236, “Design, synthesis and biological evaluation of matrine derivatives as potential anticancer agents” (Bioorg Med Chem Lett, 2018).

Legend:
CNE-2 [1] = assay: Anticancer activity against human CNE2 cells assessed as reduction in cell viability incubated for 48 hrs MTT assay; assay type: functional, cell-based; details: CNE-2, 48 h
Method in brief: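 MTT assay on human hepatocarcinoma SMMC-7721, lung carcinoma A549 and nasopharyngeal carcinoma CNE2 cells, with matrine as comparator and cisplatin as positive control. IC50 is the concentration that lowers optical density of treated cells by 50% versus untreated cells, given as the mean ± SD of three experiments.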

CNE-2 [2] = assay: Induction of apoptosis in human CNE2 cells assessed as viable cells level at 5 uM incubated for 24 hrs by Annexin V-FITC/PI dual staining based flow cytometry (reference value: 91.6%); assay type: functional
Method in brief: (§1)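 CNE2 and SMMC-7721 cells were treated for 24 h at 0, 5, 10 or 30 µM, or at 0, 10, 20 or 50 µM depending on compound. Cells were stained with Annexin V-FITC/propidium iodide and quantified by flow cytometry. Apoptotic cells were counted as AV+/PI− (lower right) plus AV+/PI+ (upper right) quadrants.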

CNE-2 [3] = assay: Induction of apoptosis in human CNE2 cells assessed as necrotic cells level at 5 uM incubated for 24 hrs by Annexin V-FITC/PI dual staining based flow cytometry (reference value: 3.43%); assay type: functional; method in brief: as §1
CNE-2 [4] = assay: Induction of apoptosis in human CNE2 cells assessed as viable cells level at 30 uM incubated for 24 hrs by Annexin V-FITC/PI dual staining based flow cytometry (reference value: 91.6%); assay type: functional; method in brief: as §1
CNE-2 [5] = assay: Induction of apoptosis in human CNE2 cells assessed as early apoptotic cells level at 30 uM incubated for 24 hrs by Annexin V-FITC/PI dual staining based flow cytometry (reference value: 3.56%); assay type: functional; method in brief: as §1
SMMC-7721 [6] = assay: Induction of apoptosis in human SMMC7721 cells assessed as necrotic cells level at 5 uM incubated for 24 hrs by Annexin V-FITC/PI dual staining based flow cytometry (reference value: 2.47%); assay type: functional; method in brief: as §1
SMMC-7721 [7] = assay: Induction of apoptosis in human SMMC7721 cells assessed as late apoptotic cells level at 10 uM incubated for 24 hrs by Annexin V-FITC/PI dual staining based flow cytometry (reference value: 0.88%); assay type: functional; method in brief: as §1
SMMC-7721 [8] = assay: Induction of apoptosis in human SMMC7721 cells assessed as late apoptotic cells level at 30 uM incubated for 24 hrs by Annexin V-FITC/PI dual staining based flow cytometry (reference value: 0.88%); assay type: functional; method in brief: as §1
CNE-2 [9] = assay: Induction of cell cycle arrest in human CNE2 cells assessed as accumulation at subG1 phase at 5 uM incubated for 24 hrs by propidium iodide staining based flow cytometry (reference value: 0.55%); assay type: functional
CNE-2 [10] = assay: Induction of cell cycle arrest in human CNE2 cells assessed as accumulation at G2/M phase at 5 uM incubated for 24 hrs by propidium iodide staining based flow cytometry (reference value: 19.8%); assay type: functional
CNE-2 [11] = assay: Induction of cell cycle arrest in human CNE2 cells assessed as accumulation at subG1 phase at 10 uM incubated for 24 hrs by propidium iodide staining based flow cytometry (reference value: 0.55%); assay type: functional
CNE-2 [12] = assay: Induction of cell cycle arrest in human CNE2 cells assessed as accumulation at G0-G1 phase at 10 uM incubated for 24 hrs by propidium iodide staining based flow cytometry (reference value: 69.3%); assay type: functional
CNE-2 [13] = assay: Induction of cell cycle arrest in human CNE2 cells assessed as accumulation at S phase at 10 uM incubated for 24 hrs by propidium iodide staining based flow cytometry (reference value: 10.3%); assay type: functional
CNE-2 [14] = assay: Induction of cell cycle arrest in human CNE2 cells assessed as accumulation at S phase at 30 uM incubated for 24 hrs by propidium iodide staining based flow cytometry (reference value: 10.3%); assay type: functional
CNE-2 [15] = assay: Induction of cell cycle arrest in human CNE2 cells assessed as accumulation at G2/M phase at 30 uM incubated for 24 hrs by propidium iodide staining based flow cytometry (reference value: 19.8%); assay type: functional
SMMC-7721 [16] = assay: Induction of cell cycle arrest in human SMMC7721 cells assessed as accumulation at subG1 phase at 5 uM incubated for 24 hrs by propidium iodide staining based flow cytometry (reference value: 0.33%); assay type: functional
SMMC-7721 [17] = assay: Induction of cell cycle arrest in human SMMC7721 cells assessed as accumulation at G2/M phase at 5 uM incubated for 24 hrs by propidium iodide staining based flow cytometry (reference value: 18.4%); assay type: functional
SMMC-7721 [18] = assay: Induction of cell cycle arrest in human SMMC7721 cells assessed as accumulation at subG1 phase at 10 uM incubated for 24 hrs by propidium iodide staining based flow cytometry (reference value: 0.33%); assay type: functional
SMMC-7721 [19] = assay: Induction of cell cycle arrest in human SMMC7721 cells assessed as accumulation at S phase at 10 uM incubated for 24 hrs by propidium iodide staining based flow cytometry (reference value: 17.2%); assay type: functional
SMMC-7721 [20] = assay: Induction of cell cycle arrest in human SMMC7721 cells assessed as accumulation at G2/M phase at 10 uM incubated for 24 hrs by propidium iodide staining based flow cytometry (reference value: 18.4%); assay type: functional
SMMC-7721 [21] = assay: Induction of cell cycle arrest in human SMMC7721 cells assessed as accumulation at subG1 phase at 30 uM incubated for 24 hrs by propidium iodide staining based flow cytometry (reference value: 0.33%); assay type: functional
SMMC-7721 [22] = assay: Induction of cell cycle arrest in human SMMC7721 cells assessed as accumulation at G0-G1 phase at 30 uM incubated for 24 hrs by propidium iodide staining based flow cytometry (reference value: 64.1%); assay type: functional
SMMC-7721 [23] = assay: Induction of cell cycle arrest in human SMMC7721 cells assessed as accumulation at S phase at 30 uM incubated for 24 hrs by propidium iodide staining based flow cytometry (reference value: 17.2%); assay type: functional
SMMC-7721 [24] = assay: Induction of cell cycle arrest in human SMMC7721 cells assessed as accumulation at G2/M phase at 30 uM incubated for 24 hrs by propidium iodide staining based flow cytometry (reference value: 18.4%); assay type: functional

COc1cc(Cn2cccc2/C=C2\CC[C@@H]3[C@H]4CCCN5CCC[C@@H](CN3C2=O)[C@@H]45)cc(OC)c1
IC50 (CNE-2 [1]): 3.55 µM | Activity (CNE-2 [2]): 85.5% | Activity (CNE-2 [3]): 2.58% | Activity (CNE-2 [4]): 43% | Activity (CNE-2 [5]): 34.6% | Activity (SMMC-7721 [6]): 4.04% | Activity (SMMC-7721 [7]): 18.5% | Activity (SMMC-7721 [8]): 17% | Activity (CNE-2 [9]): 5.06% | Activity (CNE-2 [10]): 29.5% | Activity (CNE-2 [11]): 4.35% | Activity (CNE-2 [12]): 3.93% | Activity (CNE-2 [13]): 2.43% | Activity (CNE-2 [14]): 4.8% | Activity (CNE-2 [15]): 81.1% | Activity (SMMC-7721 [16]): 4.95% | Activity (SMMC-7721 [17]): 24.1% | Activity (SMMC-7721 [18]): 6.61% | Activity (SMMC-7721 [19]): 8.92% | Activity (SMMC-7721 [20]): 78.9% | Activity (SMMC-7721 [21]): 3.08% | Activity (SMMC-7721 [22]): 8.58% | Activity (SMMC-7721 [23]): 9.28% | Activity (SMMC-7721 [24]): 79.1%
